Assay outcomes deposited in PubChem BioAssay by several laboratories.
Shown are actives, neighbours in structure and some others; about 4.9% of the full set was active somewhere.
APP 5'UTR act: activates APP 5'UTR luciferase reporter. SH-SY5Y APP 5'UTR luciferase reporter, luminescence; zero percent = DMSO vehicle wells. AID 1276. hit rate 1% among 190,000. activation, % at 2 µM;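 active = activation above a set limit, based on mean plus 3 SD of controls, cut at about 140% in these data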
NF-kB neuron act: raises NF-kB expression in human neuronal cells; NF-kB reporter expression; hits give high values; fold change at 12.5 µM; hit rate 1.6% among 190,000; AID 1239; in the data active = fold change above about 3.3
STAT3 blocker: reduces IL-6 driven STAT3 reporter signal; inhibition, % at 5.5 µM; U3A cells, IL-6 STAT3-luciferase reporter, luminescence; host cell line lacks STAT1; hit rate 0.89% among 190,000;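 active = inhibition above the mean inhibition across all screened compounds plus 3 SD, cut at about 44% in these data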;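 note: 0% = DMSO only wells and 100% = 100 µM nifuroxazide control wells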
STAT3 act-1: STAT3 signaling activation | U3A cells, IL-6 STAT3-luciferase reporter, luminescence; 100% = signal with IL-6 EC80 alone | activation (% of control), % at 5.6 µM | hit rate 0.91% among 190,000;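 active = activation above the screen-wide mean of compound activation plus 3 SD, cut at about 130% in these data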;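 note: 0% = background luminescence of wells with medium and substrate only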
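Material: STAT3-luciferase reporter U3A cells; Probe or stimulus: IL-6 (33 ng/mL); Incubation: compound pre-incubation 1 h before IL-6, then 6 h stimulation at 37 °C; Technique: luminescence from STAT3-driven luciferase reporter; Evaluation: % activation versus median of IL-6-stimulated wells; Controls: IL-6-only high control.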
STAT1 act-1: activators of IFN-gamma induced STAT1 signaling | NIH 3T3 STAT1-luciferase reporter, luminescence; 100% = IFN-gamma alone, no compound | activation (% of control), % at 5.5 µM | hit rate 2.6% among 200,000;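 active = activation above the screen-wide mean activation plus 3 SD, cut at about 130% in these data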;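 note: raw ratio to IFN-gamma control signal so 100% means no change and 0% no light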
STAT1 inh: reduces IFN-gamma driven STAT1 reporter signal; NIH 3T3 STAT1-luciferase reporter, luminescence; inhibition, % at 5.5 µM; hit rate 0.35% among 200,000; AID 920;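 active = inhibition above a set limit, the mean inhibition across all tested compounds plus 3 SD, cut at about 34% in these data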;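 note: 0% = IFN-gamma with DMSO and 100% = IFN-gamma with 300 µM nifuroxazide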
STAT3 act-2: STAT3 activation, confirmation assay. shares compounds with STAT3 act-1. hit rate 64% among 1,200. U3A STAT3-luciferase reporter, IL-6 potentiation, luminescence; U3A cells lack STAT1; 100 means same as IL-6 alone. potentiation (% of control), % at 5.7 µM;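 active = percent activation of the STAT3 luciferase reporter above a set limit taken from the earlier primary screen, cut at about 130% in these data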;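 note: 0% = background signal of medium plus substrate and 100% = median of IL-6 with DMSO wells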
NFkB act 2: counter-screen for STAT3 activators: NF-kappaB activation; shares compounds with STAT3 act-1; human cells, NF-kappaB reporter activation; activation (% of control), % at 5.7 µM; hit rate 11% among 1,200; in the data active = activation above about 120%;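 note: reporter induced by TNF-alpha stimulation; 100% = median of stimulated DMSO wells and 0% = no signal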
STAT1 act-2: activates STAT1, counter-screen to STAT3 activators | NIH 3T3 STAT1-luciferase reporter, IFN-gamma, luminescence | shares compounds with STAT3 act-1 | hit rate 13% among 1,200 | activation (% of control), % at 5.7 µM;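 active = activation above the solvent-only control well mean plus 3 SD, set per screening run, cut at about 120% in these data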;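 note: 100% = IFN-gamma with DMSO median signal so 100% means no change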
* = called active by the depositor.

CC1CCN(S(=O)(=O)c2ccc3c(c2)C(=NO)c2cc(S(=O)(=O)N4CCC(C)CC4)ccc2-3)CC1 was read as APP 5'UTR act -4.4, NF-kB neuron act 1.13, STAT3 blocker -41.6, STAT3 act-1 136.2*, STAT1 act-1 91.0, STAT1 inh 10.1, STAT3 act-2 131.8, NFkB act 2 131.3* and STAT1 act-2 56.4.
COc1cc(NC(=O)c2cc(-c3ccco3)on2)c(OC)cc1Cl was read as APP 5'UTR act -10.1, NF-kB neuron act 1.42, STAT3 blocker -75.2, STAT3 act-1 165.1*, STAT1 act-1 104.5, STAT1 inh -4.9, STAT3 act-2 145.4*, NFkB act 2 100.8 and STAT1 act-2 96.8.
COC(=O)c1sccc1NC(=O)Nc1cccc(F)c1 was read as APP 5'UTR act 4.0, NF-kB neuron act 0.8, STAT3 blocker -43.4, STAT3 act-1 150.0*, STAT1 act-1 126.8, STAT1 inh -28.8, STAT3 act-2 130.9, NFkB act 2 121.0* and STAT1 act-2 135.1*.
`NC(=O)C1CCN(C(=S)NCCc2ccccc2)CC1` gave APP 5'UTR act -2.5, NF-kB neuron act 1.05, STAT3 blocker 14.5, STAT3 act-1 92.0, STAT1 act-1 100.9 and STAT1 inh -2.4.
COC(=O)c1c(C)[nH]c(C(=O)CN2CCOCC2)c1C was read as APP 5'UTR act 0.4, NF-kB neuron act 1.13, STAT3 blocker -40.1, STAT3 act-1 138.9*, STAT1 act-1 91.0, STAT1 inh 9.9, STAT3 act-2 137.6*, NFkB act 2 107.7 and STAT1 act-2 98.5.
Screening O=C(Cc1c[nH]c2ccccc12)OCC(=O)c1ccccc1 returned APP 5'UTR act -16.1, NF-kB neuron act 1.27, STAT3 blocker -35.8, STAT3 act-1 136.2*, STAT1 act-1 103.1, STAT1 inh -3.5, STAT3 act-2 132.4, NFkB act 2 104.4 and STAT1 act-2 93.2.
Screening COC(=O)CCCC(=O)N1CCCC(CNS(=O)(=O)c2ccc(OC)cc2)C1 (stereo not drawn) returned APP 5'UTR act 10.3, NF-kB neuron act 1.08, STAT3 blocker 4.0, STAT3 act-1 101.1, STAT1 act-1 95.5 and STAT1 inh 3.4.
Screening Cc1cccc(C2c3[nH]c4ccccc4c3CCN2Cc2ccc(C)s2)n1 (stereo not drawn) returned APP 5'UTR act 9.4, NF-kB neuron act 1.17, STAT3 blocker -43.3, STAT3 act-1 142.2*, STAT1 act-1 95.8, STAT1 inh 3.0, STAT3 act-2 124.0, NFkB act 2 99.0 and STAT1 act-2 91.0.
For CCCc1cc(O)c2c(C)cc(=O)oc2c1 the results were APP 5'UTR act -4.8, NF-kB neuron act 1.29, STAT3 blocker 3.8, STAT3 act-1 97.7, STAT1 act-1 102.5 and STAT1 inh -2.7.
For Cc1ccc(/C=C/c2nnc(-c3ccccc3)o2)cc1 the results were APP 5'UTR act 16.2, NF-kB neuron act 2.33, STAT3 blocker 32.3, STAT3 act-1 77.6, STAT1 act-1 105.8 and STAT1 inh -6.5.
Screening O=C(O)CCNc1cc2ccccc2cc1C(=O)O returned APP 5'UTR act -22.3, NF-kB neuron act 1.06, STAT3 blocker -45.5, STAT3 act-1 142.3*, STAT1 act-1 99.5, STAT1 inh -1.2, STAT3 act-2 97.4, NFkB act 2 105.7 and STAT1 act-2 104.7.
For O=C(Nc1nc2ccccc2[nH]1)C1CCC1 the results were APP 5'UTR act 37.6, NF-kB neuron act 0.95, STAT3 blocker -6.4, STAT3 act-1 109.4, STAT1 act-1 127.0 and STAT1 inh -33.5.
For Cc1cccc(-n2c(C)cc(/C=N/O)c2C)c1 the results were APP 5'UTR act 5.4, NF-kB neuron act 1.12, STAT3 blocker -4.4, STAT3 act-1 102.8, STAT1 act-1 106.6 and STAT1 inh -7.4.
For Cc1[nH]c2ccccc2c1CN1CCc2ccccc2C1 the results were APP 5'UTR act -4.9, NF-kB neuron act 2.4, STAT3 blocker -58.7, STAT3 act-1 157.8*, STAT1 act-1 102.1, STAT1 inh -2.3, STAT3 act-2 132.4, NFkB act 2 96.6 and STAT1 act-2 86.3.
`CC(=O)Nc1cccc(OCC(O)Cn2c(C)nc3ccccc32)c1` (stereo not drawn) gave APP 5'UTR act 20.7, NF-kB neuron act 0.93, STAT3 blocker 14.9, STAT3 act-1 89.3, STAT1 act-1 96.0 and STAT1 inh 4.9.
Screening CCOC(=O)c1c(NC(=O)CSc2nc3ccccc3c(=O)n2-c2ccccc2)sc(C(C)=O)c1C returned APP 5'UTR act 25.0, NF-kB neuron act 0.95, STAT3 blocker 3.1, STAT3 act-1 100.6, STAT1 act-1 108.9 and STAT1 inh -10.0.
Screening COc1cc(/C=N/NC(=S)NC(C)C)ccc1OCC(=O)Nc1c(C)cc(C)cc1C returned APP 5'UTR act 0.3, NF-kB neuron act 1.22, STAT3 blocker -59.9, STAT3 act-1 146.9*, STAT1 act-1 93.8, STAT1 inh 6.8, STAT3 act-2 137.5*, NFkB act 2 98.8 and STAT1 act-2 101.7.
Screening Cc1oc(-c2ccccc2)nc1C(=O)Nc1nccs1 returned APP 5'UTR act 19.1, NF-kB neuron act 1.65, STAT3 blocker -39.6, STAT3 act-1 140.5*, STAT1 act-1 113.2, STAT1 inh -14.5, STAT3 act-2 142.1*, NFkB act 2 107.3 and STAT1 act-2 113.1.
COc1ccc(OC)c(C2Nc3nc4ccccc4n3C(C)=C2C(=O)Nc2ccc(C)cc2C)c1 (stereo not drawn) was read as APP 5'UTR act 22.3, NF-kB neuron act 1.34, STAT3 blocker 5.2, STAT3 act-1 97.0, STAT1 act-1 103.4 and STAT1 inh -3.7.
COc1ccc(-n2nnnc2SCc2nc3ccccc3s2)cc1 was read as APP 5'UTR act 58.1, NF-kB neuron act 2.53, STAT3 blocker -49.0, STAT3 act-1 146.3*, STAT1 act-1 120.0, STAT1 inh -21.6, STAT3 act-2 137.9*, NFkB act 2 124.7* and STAT1 act-2 141.7*.
For CC1=NOC(=O)/C1=C\c1ccc(-c2ccc(Br)cc2)o1 the results were APP 5'UTR act -4.3, NF-kB neuron act 0.85, STAT3 blocker -27.1, STAT3 act-1 136.4*, STAT1 act-1 121.4, STAT1 inh -25.4, STAT3 act-2 117.9, NFkB act 2 115.4 and STAT1 act-2 112.3.
`Cc1ccc(C)c(S(=O)(=O)Nc2cc(SCC(=O)O)c(O)c3ccccc23)c1` gave APP 5'UTR act -22.9, NF-kB neuron act 0.62, STAT3 blocker -55.5, STAT3 act-1 143.0*, STAT1 act-1 93.8, STAT1 inh 7.0, STAT3 act-2 145.6*, NFkB act 2 104.9 and STAT1 act-2 107.8.
